# In the library only some 1.8% were active in any assay of this set; here they are far more common.
# M5 ag – CHRM5 agonism in calcium assay | CHO-K1 hM5 cells, Fluo-8 calcium fluorescence; 0% DMSO wells, 100% maximal acetylcholine response | activation, % at 3 µM | hit rate 0.19% among 360,000;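 active = activation above the run's mean over test compounds plus 3 SD, cut at about 23% in these data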;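 note: signal is peak over basal fluorescence ratio across the kinetic read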
# M4 ag – agonists of human muscarinic M4 receptor (CHRM4); CHO-K1 hM4/Gqi5, Fluo-8 calcium fluorescence; vehicle 0%, full acetylcholine response 100%; activation, % at 3 µM; hit rate 0.14% among 360,000;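 active = activation above the run mean over all test wells plus 3 SD, cut at about 32% in these data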;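 note: peak over basal fluorescence ratio per well then scaled between controls; 0% = DMSO wells and 100% = acetylcholine at EC100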
# Target sequence (P08173 whole entry, looked up): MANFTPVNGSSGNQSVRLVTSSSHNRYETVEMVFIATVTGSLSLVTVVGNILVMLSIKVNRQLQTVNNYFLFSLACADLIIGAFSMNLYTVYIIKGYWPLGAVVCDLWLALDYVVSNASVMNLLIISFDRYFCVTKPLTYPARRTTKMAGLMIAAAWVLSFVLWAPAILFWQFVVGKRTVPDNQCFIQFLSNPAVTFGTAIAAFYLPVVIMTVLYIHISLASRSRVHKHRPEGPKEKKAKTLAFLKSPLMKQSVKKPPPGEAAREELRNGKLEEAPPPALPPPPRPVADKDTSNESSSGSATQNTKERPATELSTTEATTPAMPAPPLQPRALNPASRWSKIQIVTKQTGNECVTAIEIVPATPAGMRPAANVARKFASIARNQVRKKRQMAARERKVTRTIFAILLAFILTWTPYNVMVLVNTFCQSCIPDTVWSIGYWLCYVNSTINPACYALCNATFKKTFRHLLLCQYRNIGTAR
# M4 PAM – potentiates acetylcholine response at human M4 receptor; P08173; CHO-K1 hM4/Gqi5, Fluo-8 calcium fluorescence, ACh EC20; 0% = ACh EC20, 100% = maximal ACh; activation, % at 3 µM; hit rate 0.4% among 360,000; AID 624126;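 active = activation above its plate's cutoff, the mean activation of sample wells plus 3 SD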
# M5 antag – CHRM5 antagonism in calcium assay; P08912; CHO-hM5 cells, Fluo-8 calcium fluorescence, ACh EC80; inhibition, % at 3 µM; hit rate 0.59% among 360,000; AID 624040;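 active = inhibition above a per-plate cutoff, the mean of that plate's test compounds plus 3 SD, cut at about 27% in these data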;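 note: 0% = acetylcholine EC80 with DMSO and 100% = DMSO without agonist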
# CHRM5 PAM – positive allosteric modulators of human muscarinic M5 receptor; P08912; CHO-K1 hM5, Fluo-8 calcium, ACh EC20 PAM; 0% = ACh EC20, 100% = ACh EC100; activation, % at 3 µM; hit rate 0.3% among 360,000;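 active = activation above the run cutoff, the mean activation of all test compounds plus 3 SD, cut at about 18% in these data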
#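 Assay system: CHO-K1 hM5 cells / Incubation: Fluo-8 loading 80 min at 37 °C plus 30 min room temperature / Technique: Fluo-8 calcium dye fluorescence, kinetic read / Repeats: single replicate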
# M4 antag – antagonists of human muscarinic M4 receptor (CHRM4) | P08173 | hit rate 0.73% among 360,000 | CHO-hM4 cells, ACh EC80, Fluo-8 calcium fluorescence | inhibition, % at 3 µM;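 active = inhibition above its plate's cutoff, the mean inhibition of sample wells plus 3 SD, cut at about 27% in these data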;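 note: 0% = acetylcholine EC80 with DMSO and 100% = DMSO without agonist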
# Numbers without * were called inactive.
SMILES,M5 ag,M4 ag,M4 PAM,M5 antag,CHRM5 PAM,M4 antag
CCOc1ccccc1NC(=O)c1cc(-c2ccccn2)nc2ccccc12,5,11,-2,1,-6,-3
CCCCNc1c(-c2ccc(OC)c(Sc3ccc(OC)cc3)c2)nc2ccccn12,-3,17,-8,27*,-31,39*
CN(c1ccccc1)S(=O)(=O)c1cccc(C(=O)NC2CCCCC2)c1,-2,5,3,-2,1,-4
O=C(CC(c1ccccc1)c1cc(Cl)ccc1O)N1CCCC1 (stereo not drawn),-15,-1,-16,8,-4,3
N#Cc1ccc(OCC(O)CN2CCN(C(c3ccccc3)c3ccccc3)CC2)cc1 (stereo not drawn),-6,0,-19,37*,-18,32*
Cc1nc2sccn2c(=O)c1S(=O)(=O)NCC1CCN(Cc2ccccc2Cl)CC1,-10,0,-22,7,-10,34*
COC(=O)[C@H](C)NC(=O)NCCC1=CCCCC1,-1,0,-5,10,-4,-4
CCOC(=O)CCCCCCCCC(=O)Nc1ccc(-n2[nH]c(=O)cc2C)cc1,24*,8,2,-1,-11,-17
CC(=O)Oc1ccc(N2C(=O)C3C4C=CC(CO)(O4)C3C2=O)cc1 (stereo not drawn),0,1,12,-6,3,-6
O=C(/C=C/c1cn(-c2ccccc2)nc1-c1ccccc1)Nc1ccc(C(=O)O)cc1,-4,0,-39,10,-22,71*
O=C(NCCN1CCOCC1)c1ccc(NC(=O)c2ccc(Br)o2)cc1,-1,-1,2,-2,1,2
CCCC(C)C(=O)Nc1ncc(S(=O)(=O)c2ccc([N+](=O)[O-])cc2)s1 (stereo not drawn),49*,67*,-7,10,-4,11
CCc1nnc(NC(=O)c2ccncc2)s1,-4,0,18*,-7,20*,-5
CC(=O)Nc1ccc2c(c1)C(=Nc1cccc(C)c1)c1ccccc1-2,-2,2,16*,22,-7,-13
CCn1c(C)c(C(C)=O)c(N2CCCC2)nc1=S,-8,0,-27,0,1,37*
O=C(COC(=O)CCC(=O)c1cccs1)Nc1cccc(S(=O)(=O)N2CCOCC2)c1,-2,4,-1,-5,-2,-6
O=C1N/C(=N\S(=O)(=O)c2ccccc2)S/C1=C\c1cc([N+](=O)[O-])ccc1O,45*,125*,-26,15,-18,20
Cc1cccc(C)c1NC(=O)COC(=O)c1c2c(nc3ccccc13)/C(=C\c1ccc3c(c1)OCO3)CCC2,49*,88*,-22,23,-21,37*
O=C1/C(=C\c2ccc(O)c(O)c2)SC(=S)N1Cc1ccccc1,15,20,-10,22,-9,23
Nc1ccc2nc(CCc3ccccc3)[nH]c2c1,-2,6,3,5,-6,-6
CN(C)CC/C=C1\c2ccccc2COc2ccccc21,-1,2,-18,98*,-18,67*
O=C(OCc1nc2ccc(Cl)cc2n1CCO)c1ccc(O)cc1,1,9,-4,3,-9,-7
Cc1noc(NS(=O)(=O)c2ccc(NC(=O)/C=C/c3ccc(Br)cc3)cc2)c1C,2,0,16*,-22,16,-6
CCN(CC)c1ccc(C=NNc2ccc([N+](=O)[O-])cn2)cc1,35*,1,-3,37*,-15,1
CCOc1ccc(S(=O)(=O)N2CCN(C(=O)c3ccc(C)c(S(=O)(=O)N4CCOCC4)c3)CC2)cc1,-3,19,-8,5,-10,-8
SMILES,M5 ag,M4 ag,M4 PAM,M5 antag,CHRM5 PAM,M4 antag
CCC(=O)NN1CCN(c2ccncc2S(=O)(=O)N2CCCCC2)CC1,-3,3,8,4,-6,-8
O=[N+]([O-])c1ccc(O)c(/C=N/n2cnnc2)c1,2,3,5,2,5,10
COc1ccc(N2CCN(S(=O)(=O)c3c(C)nc4sccn4c3=O)CC2)cc1,1,2,8,-1,-2,-18
O=C(C1CCN(S(=O)(=O)c2cnc[nH]2)CC1)N1CCN(c2ccc([N+](=O)[O-])cc2)CC1,-4,1,14*,12,-2,-9
Cc1ccc(C(=O)c2coc3cc([N+](=O)[O-])c(O)c([N+](=O)[O-])c23)cc1,-2,-1,31*,7,-4,-2
CC(C)C(=O)Nc1cccc(C(=O)N2CCCCC2C)c1 (stereo not drawn),1,0,6,-15,21*,-17
O=C(NC1CC(=O)N(c2ccccc2)C1)N1CCN(C(=O)c2ccco2)CC1 (stereo not drawn),2,1,-2,-2,-1,-7
O=C(Nc1csc([N+](=O)[O-])c1)Nc1c(Cl)cccc1Cl,6,12,-9,15,-12,15
O=C(O)CCCC(=O)N1CCCC1,1,1,13,-16,21*,-8
OCC1(Cc2ccccc2)CCCN(Cc2ccc(-c3ccco3)cc2)C1 (stereo not drawn),-8,12,-26,13,-9,12
O=C(NCCCN1CCOCC1)C1CCN(S(=O)(=O)c2cccc(C(F)(F)F)c2)CC1,-3,1,-4,0,1,-5
COc1cc(C(=O)NCc2cccnc2)ccc1OCC(=O)Nc1cccc(C(F)(F)F)c1,7,20,-8,16,-24,-2
OC(COCc1ccc2c(c1)OCO2)CN1CCCCC1 (stereo not drawn),-3,0,4,0,6,-13
Cc1sc2ncnc(N3CCC(C(=O)Nc4ccc(Cl)c(Cl)c4)CC3)c2c1C,-1,3,23*,19,-5,0
N#Cc1nc(-c2ccccc2F)oc1NCCc1ccccc1,-2,0,7,5,-9,27*
C#CC[N+]1(CC#Cc2ccccc2)CCCC1,-7,1,-5,0,-13,2
Cc1ccc(C(C)(C)C)cc1S(=O)(=O)N1CCC(C(=O)N2CCN(c3ccc(O)cc3)CC2)CC1,6,8,-5,5,-10,1
CSc1sc(C(=O)NCC2CC2)c(-c2cccs2)c1C#N,1,6,17*,-5,5,-1
O=C(NC(=S)Nc1ccccc1N1CCCCC1)c1ccccc1,8,3,18*,-9,19*,6
COC(=O)c1ccc(/C=C/C(=O)OCC(=O)Nc2sccc2C(N)=O)cc1,7,23,-9,27*,-35,45*
Cc1cccc(C(=O)Nc2ccc(C(=O)/C=C/c3cccnc3)cc2)c1,0,9,-2,4,-8,-8

# Screens (PubChem)
